Results taken from ChEMBL document CHEMBL3616436, “Synthesis, cytotoxicity and antimicrobial activity of thiourea derivatives incorporating 3-(trifluoromethyl)phenyl moiety” (Eur J Med Chem, 2015).
In brackets after ≈: the same amount, converted by molar mass. Activity calls are given as the source filed them. The rule behind the calls is not given here.

Assays:
Human alphaherpesvirus 1 = experiment: Antiviral activity against Human herpesvirus 1 KOS ATCC VR-1493 infected in African green monkey Vero 76 cells assessed as reduction of virus-plaque formation after 3 days by crystal violet staining; format: functional, organism-based; settings: Human alphaherpesvirus 1, KOS ATCC VR1493, Vero, 72 h
In short: (§1)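 Plaque reduction: Vero-76 at 2x10^5 cells/well grown to confluent monolayers, infected 2 h at 50–100 PFU/well; after removing unadsorbed virus, overlay of D-MEM, 1% inactivated FBS, 0.75% methylcellulose with or without serial compound dilutions; 3 days at 37°C, fixed and stained with crystal violet in 50% ethanol, plaques counted; EC50 by linear regression.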

Yellow fever virus = experiment: Antiviral activity against Yellow fever virus 17D infected in BHK cells assessed as protection against virus-induced cytopathogenicity after 3 to 4 days by MTT assay; format: functional, cell-based
[1] = system: Staphylococcus epidermidis; experiment: Antimicrobial activity against hospital methicillin-resistant Staphylococcus epidermidis 31/04 after 18 hrs by twofold serial microdilution method; format: functional; settings: 31/04, 18 h
In short: (§2)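 Twofold serial microdilution in Mueller-Hinton broth. Compound stock was made in DMSO and diluted in sterile water. Tested range was 0.125–512 µg/mL. Final inoculum was 10^5 CFU/mL. Plates were incubated 18 h at 35 °C. MIC is the lowest concentration preventing visible growth.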

[2] = system: Staphylococcus epidermidis; experiment: Antimicrobial activity against hospital methicillin-resistant Staphylococcus epidermidis 62/04 after 18 hrs by twofold serial microdilution method; format: functional; settings: 62/04, 18 h; in short: as §2
Staphylococcus aureus [3] = experiment: Antimicrobial activity against Staphylococcus aureus ATCC 29213 at 400 ug after 18 hrs by disc-diffusion method; format: functional; settings: ATCC 29213, 18 h, read-out: IZ
In short: (§3)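 Disc diffusion on Mueller-Hinton II agar per CLSI; 9 mm paper discs loaded with 400 µg compound from DMSO solution, dried, placed on agar; growth inhibition zone diameter read after 18 h at 35°C.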

Enterococcus faecalis = experiment: Antimicrobial activity against Enterococcus faecalis ATCC 29212 at 400 ug after 18 hrs by disc-diffusion method; format: functional; in short: as §3
Staphylococcus aureus [4] = experiment: Antimicrobial activity against hospital methicillin-resistant Staphylococcus aureus 54/05 after 18 hrs by twofold serial microdilution method; format: functional; settings: 54/05, 18 h; in short: as §2
Staphylococcus aureus [5] = experiment: Antimicrobial activity against hospital methicillin-resistant Staphylococcus aureus 57/05 after 18 hrs by twofold serial microdilution method; format: functional; settings: 57/05, 18 h; in short: as §2
[6] = system: Mycobacterium tuberculosis; experiment: Antimycobacterial activity against drug-sensitive Mycobacterium tuberculosis Spec. 192; format: functional
In short: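 Classical test-tube successive-dilution method in Youmans' modification of Proskauer and Beck liquid medium with 10% bovine serum. Inoculum came from 14-day cultures. DMSO stock was 10 mg/mL, diluted geometrically in medium. Tubes were incubated at 37 °C. Concentrations tested were 3.1, 6.2, 12.5, 25, 50 and 100 µg/ml. MIC is the minimum concentration inhibiting growth relative to compound-free tubes.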

[7] = system: Staphylococcus epidermidis; experiment: Ratio of ciprofloxacin MIC to compound MIC for hospital methicillin-resistant Staphylococcus epidermidis 151/04 after 18 hrs by twofold serial microdilution method; format: functional
In short: (§4)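 Ratio of MICs for ciprofloxacin and test agent, each from twofold serial broth microdilution in Mueller-Hinton broth following CLSI guidelines. DMSO stock was diluted in sterile water to 0.125–512 µg/mL, with a final inoculum of 10^5 CFU/mL.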

Staphylococcus aureus [8] = experiment: Ratio of ciprofloxacin MIC to compound MIC for hospital methicillin-resistant Staphylococcus aureus 80/05 after 18 hrs by twofold serial microdilution method; format: functional; in short: as §4
Staphylococcus aureus [9] = experiment: Antimicrobial activity against hospital methicillin-resistant Staphylococcus aureus 522/11 after 18 hrs by twofold serial microdilution method; format: functional; settings: 522/11, 18 h; in short: as §2
[10] = Cytotoxicity against BHK cells assessed as cell viability after 48 to 96 hrs by MTT assay; format: cell-based, Mesocricetus auratus; settings: hamster
[11] = system: Human immunodeficiency virus 1; experiment: Antiviral activity against HIV1 3B infected in human MT4 cells assessed as protection against virus-induced cytopathogenicity by MTT assay; format: functional, organism-based; settings: Human immunodeficiency virus 1, 3B
Staphylococcus aureus [12] = experiment: Antimicrobial activity against Staphylococcus aureus ATCC 25923 at 400 ug after 18 hrs by disc-diffusion method; format: functional; settings: ATCC 25923, 18 h, read-out: IZ; in short: as §3
[13] = system: Staphylococcus epidermidis; experiment: Antimicrobial activity against hospital methicillin-resistant Staphylococcus epidermidis 16/04 after 18 hrs by twofold serial microdilution method; format: functional; settings: 16/04, 18 h; in short: as §2
[14] = Cytotoxicity against African green monkey Vero 76 cells assessed as cell viability after 48 to 96 hrs by crystal violet staining; format: cell-based; settings: chlorocebus sabaeus
Staphylococcus aureus [15] = experiment: Antimicrobial activity against Staphylococcus aureus ATCC 6538 after 18 hrs by twofold serial microdilution method; format: functional; settings: ATCC 6538, 18 h
Coxsackievirus B5 = experiment: Antiviral activity against Human coxsackievirus B5 ATCC VR-29 infected in African green monkey Vero 76 cells assessed as reduction of virus-plaque formation after 3 days by crystal violet staining; format: functional, organism-based; settings: Enterovirus B, ATCC VR-29, Vero, 72 h; in short: as §1
Staphylococcus aureus [16] = experiment: Ratio of ciprofloxacin MIC to compound MIC for hospital methicillin-resistant Staphylococcus aureus 522/11 after 18 hrs by twofold serial microdilution method; format: functional; in short: as §4
Staphylococcus aureus [17] = experiment: Antimicrobial activity against hospital methicillin-resistant Staphylococcus aureus 573/11 after 18 hrs by twofold serial microdilution method; format: functional; settings: 573/11, 18 h; in short: as §2
Staphylococcus aureus [18] = experiment: Ratio of ciprofloxacin MIC to compound MIC for hospital methicillin-resistant Staphylococcus aureus 57/05 after 18 hrs by twofold serial microdilution method; format: functional; in short: as §4
Vaccinia virus = experiment: Antiviral activity against Human Vaccinia virus ATCC VR-1549 infected in African green monkey Vero 76 cells assessed as reduction of virus-plaque formation after 3 days by crystal violet staining; format: functional, organism-based; settings: Orthopoxvirus vaccinia, ATCC VR-1549, Vero, 72 h
Staphylococcus aureus [19] = experiment: Ratio of ciprofloxacin MIC to compound MIC for hospital methicillin-resistant Staphylococcus aureus 79/05 after 18 hrs by twofold serial microdilution method; format: functional; in short: as §4
Staphylococcus aureus [20] = experiment: Ratio of ciprofloxacin MIC to compound MIC for hospital methicillin-resistant Staphylococcus aureus 54/05 after 18 hrs by twofold serial microdilution method; format: functional; in short: as §4
[21] = system: Mammalian orthoreovirus 1; experiment: Antiviral activity against Reovirus type-1 ATCC VR-214 infected in BHK cells assessed as protection against virus-induced cytopathogenicity after 3 to 4 days by MTT assay; format: functional, cell-based; settings: Mammalian orthoreovirus 1, ATCC VR-214, BHK
In short: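 Cells seeded in 96-well plates (BHK 5x10^4, MDBK 3x10^4 cells/well), grown overnight to confluence, infected at m.o.i. 0.01 (BHK for Reo-1, MDBK for BVDV); serial compound dilutions in maintenance medium with 0.5% inactivated FBS added after 1 h; viability by MTT after 3–4 days at 37°C; EC50 for 50% protection by linear regression.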

[22] = system: Staphylococcus epidermidis; experiment: Ratio of ciprofloxacin MIC to compound MIC for hospital methicillin-resistant Staphylococcus epidermidis 23/04 after 18 hrs by twofold serial microdilution method; format: functional; in short: as §4
[23] = system: Staphylococcus epidermidis; experiment: Antimicrobial activity against Staphylococcus epidermidis ATCC 12228 after 18 hrs by twofold serial microdilution method; format: functional; settings: ATCC 12228, 18 h
Micrococcus luteus = experiment: Antimicrobial activity against Micrococcus luteus ATCC 10240 at 400 ug after 18 hrs by disc-diffusion method; format: functional; settings: ATCC 10240, 18 h, read-out: IZ; in short: as §3

SMILES: FC(F)(F)c1cccc(NC(=S)NCCc2ccccc2)c1
- EC50 (Human alphaherpesvirus 1): > 46 µM
- EC50 (Yellow fever virus): > 29 µM
- MIC [1]: 16 µg/mL (≈ 49.3 µM)
- MIC [2]: 8 µg/mL (≈ 24.7 µM)
- zone of inhibition at 400 µg/disc (Staphylococcus aureus [3]): 15 mm
- inhibition zone (IZ) (Enterococcus faecalis): inactive
- MIC (Staphylococcus aureus [4]): 8 µg/mL (≈ 24.7 µM)
- MIC (Staphylococcus aureus [5]): 8 µg/mL (≈ 24.7 µM)
- MIC [6]: 100 µg/mL (≈ 308 µM)
- Ratio [7]: 128
- Ratio (Staphylococcus aureus [8]): 128
- MIC (Staphylococcus aureus [9]): 16 µg/mL (≈ 49.3 µM)
- CC50 [10]: 29 µM
- EC50 [11]: > 8.8 µM
- zone of inhibition at 400 µg/disc (Staphylococcus aureus [12]): 15 mm
- MIC [13]: 8 µg/mL (≈ 24.7 µM)
- CC50 [14]: 46 µM
- MIC (Staphylococcus aureus [15]): 8 µg/mL (≈ 24.7 µM)
- EC50 (Coxsackievirus B5): > 46 µM
- Ratio (Staphylococcus aureus [16]): 128
- MIC (Staphylococcus aureus [17]): 16 µg/mL (≈ 49.3 µM)
- Ratio (Staphylococcus aureus [18]): 128
- EC50 (Vaccinia virus): > 46 µM
- Ratio (Staphylococcus aureus [19]): 128
- Ratio (Staphylococcus aureus [20]): 128
- EC50 [21]: > 29 µM
- Ratio [22]: 128
- MIC [23]: 16 µg/mL (≈ 49.3 µM)
- zone of inhibition at 400 µg/disc (Micrococcus luteus): 15 mm
